≈ marks a conversion by molar mass, not a printed value.
Each molecule was assayed on Streptococcus pyogenes (assay: Antibacterial activity against penicillin-susceptible Streptococcus pyogenes after 24 hrs by broth microdilution method). Settings: not given.
Type: functional
Method in brief: (§1)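 MIC by standard broth microdilution per NCCLS guidance. Strain panel: B. subtilis ATCC9372 and S. aureus ATCC25923 as standard susceptible strains, S. aureus ATCC29213 as […], S. pyogenes PS as penicillin-susceptible, S. pneumoniae ATCC49619 as standard susceptible, alongside Gram-negative strains.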

Row | Structure (SMILES) | MIC [µg/mL]
1 | NC(=O)c1c(F)ccc(OCCBr)c1F | 64 (≈ 229 µM)
2 | CCCCC(CC)COc1ccc(F)c(C(N)=O)c1F (stereo not drawn) | > 128
3 | NC(=O)c1c(F)ccc(OCCCCBr)c1F | 128 (≈ 415 µM)
4 | CC(C)COc1ccc(F)c(C(N)=O)c1F | > 128
5 | CC(C)CCOc1ccc(F)c(C(N)=O)c1F | > 128
6 | NC(=O)c1c(F)ccc(OCCCCCCCl)c1F | > 128
7 | NC(=O)c1c(F)ccc(OCCCCCl)c1F | 64 (≈ 243 µM)
8 | NC(=O)c1c(F)ccc(OCCCBr)c1F | 64 (≈ 218 µM)

Each molecule was assayed on Pseudomonas aeruginosa (assay: Antibacterial activity against Pseudomonas aeruginosa ATCC 27853 after 24 hrs by broth microdilution method). Settings: ATCC 27853, 24 h.
Type: functional
Method in brief: as §1

Row | Structure (SMILES) | MIC [µg/mL]
9 | NC(=O)c1c(F)ccc(OCCBr)c1F | 128 (≈ 457 µM)
10 | CCCCC(CC)COc1ccc(F)c(C(N)=O)c1F (stereo not drawn) | 128 (≈ 449 µM)
11 | NC(=O)c1c(F)ccc(OCCCCBr)c1F | 128 (≈ 415 µM)
12 | CC(C)COc1ccc(F)c(C(N)=O)c1F | 128 (≈ 558 µM)
13 | CC(C)CCOc1ccc(F)c(C(N)=O)c1F | 128 (≈ 526 µM)
14 | NC(=O)c1c(F)ccc(OCCCCCCCl)c1F | 256 (≈ 878 µM)
15 | NC(=O)c1c(F)ccc(OCCCCCl)c1F | 128 (≈ 485 µM)
16 | NC(=O)c1c(F)ccc(OCCCBr)c1F | 128 (≈ 435 µM)

What follows are molecules tested on Streptococcus pneumoniae (assay: Antibacterial activity against Streptococcus pneumoniae ATCC 49619 after 24 hrs by broth microdilution method). Settings: ATCC 49619, 24 h.
Type: functional
Method in brief: as §1

Row | Structure (SMILES) | MIC [µg/mL]
17 | NC(=O)c1c(F)ccc(OCCBr)c1F | > 128
18 | CCCCC(CC)COc1ccc(F)c(C(N)=O)c1F (stereo not drawn) | 64 (≈ 224 µM)
19 | NC(=O)c1c(F)ccc(OCCCCBr)c1F | > 128
20 | CC(C)COc1ccc(F)c(C(N)=O)c1F | 128 (≈ 558 µM)
21 | CC(C)CCOc1ccc(F)c(C(N)=O)c1F | 128 (≈ 526 µM)
22 | NC(=O)c1c(F)ccc(OCCCCCCCl)c1F | 128 (≈ 439 µM)
23 | NC(=O)c1c(F)ccc(OCCCCCl)c1F | 128 (≈ 485 µM)
24 | NC(=O)c1c(F)ccc(OCCCBr)c1F | > 128

Each molecule was assayed on Escherichia coli ATCC 25922 (assay: Inhibition of FtsZ in Escherichia coli ATCC 25922 assessed as decrease in cell division by measuring lowest compound concentration at which bacterial filamentation is observed after 5 hrs by phase-contrast light microscopy). Settings: not given.
Method in brief: (§2)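 Cell division inhibition scored by cell morphology under phase-contrast light microscopy. B. subtilis ATCC9372, E. coli ATCC25922 and S. aureus ATCC25923 were exposed to compound. The lowest concentration giving filamentation (B. subtilis, E. coli) or ballooning (S. aureus) was recorded as the cell division inhibitory concentration.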

Row | Structure (SMILES) | INH [µg/mL]
25 | NC(=O)c1c(F)ccc(OCCBr)c1F | 32
26 | CCCCC(CC)COc1ccc(F)c(C(N)=O)c1F (stereo not drawn) | 64
27 | NC(=O)c1c(F)ccc(OCCCCBr)c1F | 64
28 | CC(C)COc1ccc(F)c(C(N)=O)c1F | 64
29 | CC(C)CCOc1ccc(F)c(C(N)=O)c1F | 64
30 | NC(=O)c1c(F)ccc(OCCCCCCCl)c1F | 128
31 | NC(=O)c1c(F)ccc(OCCCCCl)c1F | 64
32 | NC(=O)c1c(F)ccc(OCCCBr)c1F | 64

These molecules were tested against T1, Cell division protein FtsZ (Staphylococcus aureus) (UniProt P0A031) (assay: Inhibition of FtsZ in Staphylococcus aureus ATCC 25923 assessed as decrease in cell division by measuring lowest compound concentration at which bacterial ballooning is observed after 5 hrs by phase-contrast light microscopy). Settings: not given.
T1 sequence (whole entry): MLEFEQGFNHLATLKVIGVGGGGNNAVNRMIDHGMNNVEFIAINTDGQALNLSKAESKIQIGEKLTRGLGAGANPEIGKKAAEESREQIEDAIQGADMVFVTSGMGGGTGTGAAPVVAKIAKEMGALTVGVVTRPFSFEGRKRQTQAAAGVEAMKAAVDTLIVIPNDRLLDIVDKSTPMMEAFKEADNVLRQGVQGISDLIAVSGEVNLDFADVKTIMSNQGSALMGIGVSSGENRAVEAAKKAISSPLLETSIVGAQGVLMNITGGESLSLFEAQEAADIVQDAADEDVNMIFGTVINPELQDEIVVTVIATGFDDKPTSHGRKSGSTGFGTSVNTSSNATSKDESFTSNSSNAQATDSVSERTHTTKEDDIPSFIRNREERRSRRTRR
Method in brief: as §2

Row | Structure (SMILES) | INH [µg/mL]
33 | NC(=O)c1c(F)ccc(OCCBr)c1F | 16
34 | CCCCC(CC)COc1ccc(F)c(C(N)=O)c1F (stereo not drawn) | 0.25
35 | NC(=O)c1c(F)ccc(OCCCCBr)c1F | 4
36 | CC(C)COc1ccc(F)c(C(N)=O)c1F | 16
37 | CC(C)CCOc1ccc(F)c(C(N)=O)c1F | 4
38 | NC(=O)c1c(F)ccc(OCCCCCCCl)c1F | 0.5
39 | NC(=O)c1c(F)ccc(OCCCCCl)c1F | 4
40 | NC(=O)c1c(F)ccc(OCCCBr)c1F | 16

Each molecule was assayed on Escherichia coli (assay: Antibacterial activity against Escherichia coli ATCC 25922 after 24 hrs by broth microdilution method). Settings: ATCC 25922, 24 h.
Type: functional
Method in brief: as §1

Row | Structure (SMILES) | MIC [µg/mL]
41 | NC(=O)c1c(F)ccc(OCCBr)c1F | 128 (≈ 457 µM)
42 | CCCCC(CC)COc1ccc(F)c(C(N)=O)c1F (stereo not drawn) | 256 (≈ 897 µM)
43 | NC(=O)c1c(F)ccc(OCCCCBr)c1F | 128 (≈ 415 µM)
44 | CC(C)COc1ccc(F)c(C(N)=O)c1F | 256 (≈ 1120 µM)
45 | CC(C)CCOc1ccc(F)c(C(N)=O)c1F | 128 (≈ 526 µM)
46 | NC(=O)c1c(F)ccc(OCCCCCCCl)c1F | 256 (≈ 878 µM)
47 | NC(=O)c1c(F)ccc(OCCCCCl)c1F | 128 (≈ 485 µM)
48 | NC(=O)c1c(F)ccc(OCCCBr)c1F | 128 (≈ 435 µM)

What follows are molecules tested on Staphylococcus aureus (assay: Antibacterial activity against penicillin-resistant Staphylococcus aureus clinical isolate after 24 hrs by broth microdilution method). Settings: not given.
Type: functional

Row | Structure (SMILES) | MIC [µg/mL]
49 | NC(=O)c1c(F)ccc(OCCBr)c1F | 32 (≈ 114 µM)
50 | CCCCC(CC)COc1ccc(F)c(C(N)=O)c1F (stereo not drawn) | 8 (≈ 28 µM)
51 | NC(=O)c1c(F)ccc(OCCCCBr)c1F | 8 (≈ 26 µM)
52 | CC(C)COc1ccc(F)c(C(N)=O)c1F | 64 (≈ 279 µM)
53 | CC(C)CCOc1ccc(F)c(C(N)=O)c1F | 16 (≈ 65.8 µM)
54 | NC(=O)c1c(F)ccc(OCCCCCCCl)c1F | 8 (≈ 27.4 µM)
55 | NC(=O)c1c(F)ccc(OCCCCCl)c1F | 8 (≈ 30.3 µM)
56 | NC(=O)c1c(F)ccc(OCCCBr)c1F | 32 (≈ 109 µM)

What follows are molecules tested on Staphylococcus aureus (assay: Antibacterial activity against Staphylococcus aureus ATCC 29213 after 24 hrs by broth microdilution method). Settings: ATCC 29213, 24 h.
Type: functional
Method in brief: as §1

Row | Structure (SMILES) | MIC [µg/mL]
57 | NC(=O)c1c(F)ccc(OCCBr)c1F | 64 (≈ 229 µM)
58 | CCCCC(CC)COc1ccc(F)c(C(N)=O)c1F (stereo not drawn) | 8 (≈ 28 µM)
59 | NC(=O)c1c(F)ccc(OCCCCBr)c1F | 32 (≈ 104 µM)
60 | CC(C)COc1ccc(F)c(C(N)=O)c1F | 128 (≈ 558 µM)
61 | CC(C)CCOc1ccc(F)c(C(N)=O)c1F | 16 (≈ 65.8 µM)
62 | NC(=O)c1c(F)ccc(OCCCCCCCl)c1F | 16 (≈ 54.8 µM)
63 | NC(=O)c1c(F)ccc(OCCCCCl)c1F | 8 (≈ 30.3 µM)
64 | NC(=O)c1c(F)ccc(OCCCBr)c1F | 32 (≈ 109 µM)

These molecules were tested on Bacillus subtilis (assay: Inhibition of FtsZ in Bacillus subtilis ATCC 9372 assessed as decrease in cell division by measuring lowest compound concentration at which bacterial filamentation is observed after 5 hrs by phase-contrast light microscopy). Settings: not given.
Method in brief: as §2

Row | Structure (SMILES) | INH [µg/mL]
65 | NC(=O)c1c(F)ccc(OCCBr)c1F | 2
66 | CCCCC(CC)COc1ccc(F)c(C(N)=O)c1F (stereo not drawn) | 0.125
67 | NC(=O)c1c(F)ccc(OCCCCBr)c1F | 1
68 | CC(C)COc1ccc(F)c(C(N)=O)c1F | 32
69 | CC(C)CCOc1ccc(F)c(C(N)=O)c1F | 4
70 | NC(=O)c1c(F)ccc(OCCCCCCCl)c1F | 0.25
71 | NC(=O)c1c(F)ccc(OCCCCCl)c1F | 2
72 | NC(=O)c1c(F)ccc(OCCCBr)c1F | 16

Each molecule was assayed on Staphylococcus aureus (assay: Antibacterial activity against Staphylococcus aureus ATCC 25923 after 24 hrs by broth microdilution method). Settings: ATCC 25923, 24 h.
Type: functional
Method in brief: as §1

Row | Structure (SMILES) | MIC [µg/mL]
73 | NC(=O)c1c(F)ccc(OCCBr)c1F | 16 (≈ 57.1 µM)
74 | CCCCC(CC)COc1ccc(F)c(C(N)=O)c1F (stereo not drawn) | 1 (≈ 3.5 µM)
75 | NC(=O)c1c(F)ccc(OCCCCBr)c1F | 4 (≈ 13 µM)
76 | CC(C)COc1ccc(F)c(C(N)=O)c1F | 32 (≈ 140 µM)
77 | CC(C)CCOc1ccc(F)c(C(N)=O)c1F | 64 (≈ 263 µM)
78 | NC(=O)c1c(F)ccc(OCCCCCCCl)c1F | 2 (≈ 6.86 µM)
79 | NC(=O)c1c(F)ccc(OCCCCCl)c1F | 8 (≈ 30.3 µM)
80 | NC(=O)c1c(F)ccc(OCCCBr)c1F | 16 (≈ 54.4 µM)

These molecules were tested on Bacillus subtilis (assay: Antibacterial activity against Bacillus subtilis ATCC 9372 after 24 hrs by broth microdilution method). Settings: ATCC 9372, 24 h.
Type: functional
Method in brief: as §1

Row | Structure (SMILES) | MIC [µg/mL]
81 | NC(=O)c1c(F)ccc(OCCBr)c1F | 16 (≈ 57.1 µM)
82 | CCCCC(CC)COc1ccc(F)c(C(N)=O)c1F (stereo not drawn) | 0.25 (≈ 0.876 µM)
83 | NC(=O)c1c(F)ccc(OCCCCBr)c1F | 4 (≈ 13 µM)
84 | CC(C)COc1ccc(F)c(C(N)=O)c1F | 64 (≈ 279 µM)
85 | CC(C)CCOc1ccc(F)c(C(N)=O)c1F | 8 (≈ 32.9 µM)
86 | NC(=O)c1c(F)ccc(OCCCCCCCl)c1F | 0.5 (≈ 1.71 µM)
87 | NC(=O)c1c(F)ccc(OCCCCCl)c1F | 4 (≈ 15.2 µM)
88 | NC(=O)c1c(F)ccc(OCCCBr)c1F | 32 (≈ 109 µM)

From ChEMBL document CHEMBL4002610, “Design, synthesis and biological activity evaluation of novel 2,6-difluorobenzamide derivatives through FtsZ inhibition” (2017)
